# In ChEMBL document CHEMBL1165943, “Design and synthesis of new anticancer pyrimidines with multiple-kinase inhibitory effect” (Bioorg Med Chem, 2010):
# How the values were obtained:
# K562 [1] = assay: Cytotoxicity against human K562 cells assessed as cell growth at 0.001 uM after 48 hrs by sulforhodamine B assay; format: functional; settings: K562, 48 h, read-out: Activity
# SF-539 [2] = assay: Cytotoxicity against human SF539 cells assessed as cell growth at 0.001 uM after 48 hrs by sulforhodamine B assay; format: functional; settings: SF-539, 48 h, read-out: Activity
# M14 [3] = assay: Cytotoxicity against human M14 cells assessed as cell growth at 0.001 uM after 48 hrs by sulforhodamine B assay; format: functional; settings: M14, 48 h, read-out: Activity
# NCI/ADR-RES = assay: Cytotoxicity against human NCI/ADR-RES cells assessed as cell growth at 0.001 uM after 48 hrs by sulforhodamine B assay; format: functional; settings: read-out: Activity
# SK-OV-3 [4] = assay: Cytotoxicity against human SKOV3 cells assessed as cell growth at 0.001 uM after 48 hrs by sulforhodamine B assay; format: functional; settings: SK-OV-3, 48 h, read-out: Activity
# TK-10 = assay: Cytotoxicity against human TK10 cells assessed as cell growth at 0.001 uM after 48 hrs by sulforhodamine B assay; format: functional; settings: TK-10, 48 h, read-out: Activity
# HOP-62 = assay: Cytotoxicity against human HOP62 cells assessed as cell growth at 100 nM after 48 hrs by sulforhodamine B assay; format: functional; settings: HOP-62, 48 h, read-out: Activity
# SF-295 [5] = assay: Cytotoxicity against human SF295 cells assessed as cell growth at 100 nM after 48 hrs by sulforhodamine B assay; format: functional; settings: SF-295, 48 h, read-out: Activity
# SF-539 [6] = assay: Cytotoxicity against human SF539 cells assessed as cell growth at 100 nM after 48 hrs by sulforhodamine B assay; format: functional; settings: SF-539, 48 h, read-out: Activity
# SK-MEL-2 = assay: Cytotoxicity against human SK-MEL-2 cells assessed as cell growth at 100 nM after 48 hrs by sulforhodamine B assay; format: functional; settings: SK-MEL-2, 48 h, read-out: Activity
# IGROV-1 [7] = assay: Cytotoxicity against human IGROV1 cells assessed as cell growth at 100 nM after 48 hrs by sulforhodamine B assay; format: functional; settings: IGROV-1, 48 h, read-out: Activity
# SF-295 [8] = assay: Cytotoxicity against human SF295 cells assessed as cell growth at 10 uM after 48 hrs by sulforhodamine B assay; format: functional; settings: SF-295, 48 h, read-out: Activity
# SNB-75 = assay: Cytotoxicity against human SNB75 cells assessed as cell growth at 10 uM after 48 hrs by sulforhodamine B assay; format: functional; settings: SNB-75, 48 h, read-out: Activity
# SF-268 = assay: Cytotoxicity against human SF268 cells assessed as cell growth at 0.01 uM after 48 hrs by sulforhodamine B assay; format: functional; settings: SF-268, 48 h, read-out: Activity
# M14 [9] = assay: Cytotoxicity against human M14 cells assessed as cell growth at 0.01 uM after 48 hrs by sulforhodamine B assay; format: functional; settings: M14, 48 h, read-out: Activity
# MDA-MB-435 = assay: Cytotoxicity against human MDA-MB-435 cells assessed as cell growth at 10 uM after 48 hrs by sulforhodamine B assay; format: functional; settings: MDA-MB-435, 48 h, read-out: Activity
# IGROV-1 [10] = assay: Cytotoxicity against human IGROV1 cells assessed as cell growth at 10 uM after 48 hrs by sulforhodamine B assay; format: functional; settings: IGROV-1, 48 h, read-out: Activity
# OVCAR-3 [11] = assay: Cytotoxicity against human OVCAR-3 cells assessed as cell growth at 10 uM after 48 hrs by sulforhodamine B assay; format: functional; settings: OVCAR-3, 48 h, read-out: Activity
# SK-OV-3 [12] = assay: Cytotoxicity against human SKOV3 cells assessed as cell growth at 10 uM after 48 hrs by sulforhodamine B assay; format: functional; settings: SK-OV-3, 48 h, read-out: Activity
# MDA-MB-231 = assay: Cytotoxicity against human MDA-MB-231 cells assessed as cell growth at 10 uM after 48 hrs by sulforhodamine B assay; format: functional; settings: MDA-MB-231, 48 h, read-out: Activity
# NCI-H522 = assay: Cytotoxicity against human NCI-H522 cells assessed as cell growth at 1 uM after 48 hrs by sulforhodamine B assay; format: functional; settings: NCI-H522, 48 h, read-out: Activity
# SK-MEL-5 = assay: Cytotoxicity against human SK-MEL-5 cells assessed as cell growth at 0.01 uM after 48 hrs by sulforhodamine B assay; format: functional; settings: SK-MEL-5, 48 h, read-out: Activity
# UACC-62 = assay: Cytotoxicity against human UACC62 cells assessed as cell growth at 0.01 uM after 48 hrs by sulforhodamine B assay; format: functional; settings: UACC-62, 48 h, read-out: Activity
# OVCAR-3 [13] = assay: Cytotoxicity against human OVCAR-3 cells assessed as cell growth at 0.01 uM after 48 hrs by sulforhodamine B assay; format: functional; settings: OVCAR-3, 48 h, read-out: Activity
# 786-0 = assay: Cytotoxicity against human 786-0 cells assessed as cell growth at 0.01 uM after 48 hrs by sulforhodamine B assay; format: functional; settings: 786-0, 48 h, read-out: Activity
# How it was run: (§1)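 Cells grown in RPMI 1640 with 5% FBS and 2 mM L-glutamine, seeded at 5,000–40,000 cells/well by doubling time. Time-zero plates TCA-fixed after 24 h. Five concentrations (10-fold or half-log dilutions from DMSO stock) added; 48 h at 37 °C, 5% CO2. Cold TCA fixation (final 10%, 60 min, 4 °C), 0.4% SRB stain, dye solubilized in 10 mM trizma base, A515.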
# Malme-3M = assay: Cytotoxicity against human MALME-3M cells assessed as cell growth at 1 uM after 48 hrs by sulforhodamine B assay; format: functional; settings: read-out: Activity
# OVCAR-3 [14] = assay: Cytotoxicity against human OVCAR-3 cells assessed as cell growth at 1 uM after 48 hrs by sulforhodamine B assay; format: functional; settings: OVCAR-3, 48 h, read-out: Activity
# CAKI-1 = assay: Cytotoxicity against human Caki1 cells assessed as cell growth at 1 uM after 48 hrs by sulforhodamine B assay; format: functional; settings: CAKI-1, 48 h, read-out: Activity; how it was run: as §1
# DU-145 = assay: Cytotoxicity against human DU145 cells assessed as cell growth at 1 uM after 48 hrs by sulforhodamine B assay; format: functional; settings: DU-145, 48 h, read-out: Activity
# K562 [15] = assay: Cytotoxicity against human K562 cells assessed as cell growth at 10 uM after 48 hrs by sulforhodamine B assay; format: functional; settings: K562, 48 h, read-out: Activity
# COLO 205 = assay: Cytotoxicity against human COLO205 cells assessed as cell growth at 10 uM after 48 hrs by sulforhodamine B assay; format: functional; settings: COLO 205, 48 h, read-out: Activity; how it was run: as §1
# SW-620 = assay: Growth inhibition of human SW620 cells after 48 hrs by sulforhodamine B assay; format: functional, cell-based; settings: SW-620, 48 h; for CC50: read-out: LC50 (the source's name)
# How it was run: (§2)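 Cells grown in RPMI 1640 with 5% FBS and 2 mM L-glutamine, seeded at 5,000–40,000 cells/well according to doubling time. After 24 h, time-zero plates are TCA-fixed. Five concentrations (10-fold or ½log dilutions, DMSO stocks) are applied for 48 h at 37 °C, 5% CO₂. Cells are TCA-fixed, SRB-stained and read at 515 nm. IC₅₀ is taken from [(Ti−Tz)/(C−Tz)]×100 = 50.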
# SNB-19 = assay: Growth inhibition of human SNB19 cells after 48 hrs by sulforhodamine B assay; format: functional, cell-based; settings: SNB-19, 48 h; for CC50: read-out: LC50 (the source's name); how it was run: as §2
Structure (SMILES),growth at 0.001 µM (K562 [1]) [%],growth at 0.001 µM (SF-539 [2]) [%],growth at 0.001 µM (M14 [3]) [%],growth at 0.001 µM (NCI/ADR-RES) [%],growth at 0.001 µM (SK-OV-3 [4]) [%],growth at 0.001 µM (TK-10) [%],growth at 0.1 µM (HOP-62) [%],growth at 0.1 µM (SF-295 [5]) [%],growth at 0.1 µM (SF-539 [6]) [%],growth at 0.1 µM (SK-MEL-2) [%],growth at 0.1 µM (IGROV-1 [7]) [%],growth at 10 µM (SF-295 [8]) [%],growth at 10 µM (SNB-75) [%],growth at 0.01 µM (SF-268) [%],growth at 0.01 µM (M14 [9]) [%],growth at 10 µM (MDA-MB-435) [%],growth at 10 µM (IGROV-1 [10]) [%],growth at 10 µM (OVCAR-3 [11]) [%],growth at 10 µM (SK-OV-3 [12]) [%],growth at 10 µM (MDA-MB-231) [%],further results
CC(=O)c1ccccc1-c1ccc(-c2ccnc(NC(=O)Nc3cc(N4CCOCC4)cc(C(F)(F)F)c3)n2)cn1,81,97,94,100,111,103,100,88,88,102,87,48,-45,90,95,91,41,51,41,56,growth at 1 µM (NCI-H522): 90%; growth at 0.01 µM (SK-MEL-5): 99%; growth at 0.01 µM (UACC-62): 94%; growth at 0.01 µM (OVCAR-3 [13]): 95%; growth at 0.01 µM (786-0): 100%; growth at 1 µM (Malme-3M): 24%; growth at 1 µM (OVCAR-3 [14]): 70%; growth at 1 µM (CAKI-1): 58%; growth at 1 µM (DU-145): 19%; growth at 10 µM (K562 [15]): 103%; growth at 10 µM (COLO 205): 115%; GI50 (SW-620): > 100 µM; IC50 (SW-620): > 100 µM; TGI (SW-620): > 100 µM; CC50 (SW-620): > 100 µM; GI50 (SNB-19): 9.04 µM; IC50 (SNB-19): 38.7 µM; TGI (SNB-19): > 100 µM; CC50 (SNB-19): > 100 µM
CC(=O)Nc1cccc(-c2ccc(-c3ccnc(NC(=O)Nc4cc(C(F)(F)F)cc(C(F)(F)F)c4)n3)cn2)c1.Cl,93,97,94,95,103,103,100,57,86,96,89,-33,-57,95,92,-27,-21,100,-63,-71,growth at 1 µM (NCI-H522): -22%; growth at 0.01 µM (SK-MEL-5): 91%; growth at 0.01 µM (UACC-62): 92%; growth at 0.01 µM (OVCAR-3 [13]): 105%; growth at 0.01 µM (786-0): 98%; growth at 1 µM (Malme-3M): -50%; growth at 1 µM (OVCAR-3 [14]): -52%; growth at 1 µM (CAKI-1): -7%; growth at 1 µM (DU-145): 38%; growth at 10 µM (K562 [15]): 19%; growth at 10 µM (COLO 205): 3%; GI50 (SW-620): 2.3 µM; IC50 (SW-620): 2.3 µM; TGI (SW-620): 5.59 µM; CC50 (SW-620): > 100 µM; GI50 (SNB-19): 4.57 µM; IC50 (SNB-19): 4.57 µM; TGI (SNB-19): 17.8 µM; CC50 (SNB-19): 47.4 µM
